Assay results as given in ChEMBL document CHEMBL3525980, “Compartmentalization and antiviral effect of efavirenz metabolites in blood plasma, seminal plasma, and cerebrospinal fluid” (Drug Metab Dispos, 2013).
≈ marks a conversion by molar mass, not a printed value.

Experiments:
[1] = Ratio of drug level in seminal plasma to blood plasma in human treated with 100 mg of efavirenz administered every 4 hrs by UPLC-MS/MS analysis; format: ADME, cell-free; settings: male
[2] = Blood plasma protein binding in human treated with 100 mg of efavirenz administered every 4 hrs by ultrafiltration method; format: ADME, cell-free; settings: read-out: PPB (converted)
Summary of the method: (§1)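 Ultrafiltration through 10-kDa membrane of 100 μl sample preincubated 1 h at 37°C, centrifuged at 37°C with filtrate collected every 15 min for 45 min and measured by UPLC-MS/MS. Free level at time zero back-extrapolated by linear regression. […]. For blood plasma, metabolites were spiked into blank plasma lots.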

[3] = Seminal plasma protein binding in human treated with 100 mg of efavirenz administered every 4 hrs by ultrafiltration method; format: ADME, cell-free; settings: male, read-out: PPB (converted); summary of the method: as §1
[4] = tested on: Human immunodeficiency virus 1; assay: Antiviral activity against HIV1 expressing Env-green fluorescent fusion protein infected in PBMC assessed as inhibition of viral activity after 72 hrs by flow cytometry analysis; format: functional, organism-based; settings: Human immunodeficiency virus 1, 72 h
Summary of the method: (§2)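 Activated CD4+ T cells from PBMCs (PHA 0.5 μg/ml, IL-2 100 U/ml, 3 days, 37°C) seeded at 1 × 10^5/well in RPMI + 50% FBS with IL-2. Compound in DMSO (<0.1%) added 3 h before spinoculation with single-round HIV-1 Env-GFP reporter virus. GFP read by flow cytometry after 72 h. Infectivity is fraction unaffected relative to virus-only and no-virus controls.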

[5] = Drug level in human cerebrospinal fluid treated with 100 mg of efavirenz administered […] by UPLC-MS/MS analysis; format: ADME, tissue-based; settings: read-out: Drug uptake
Summary of the method: (§3)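 Patient samples (subjects on once-daily EFV regimen; paired plasma/CSF from 13 participants) extracted and total metabolite levels quantified by UPLC-MS/MS. Fluorinated EFV analog used as internal standard. MRM detection, calibrated linear 0.5–500 ng/ml. Values reported as median (IQR).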

Plasma [6] = assay: Drug metabolism in human seminal plasma assessed as retention time treated with 100 mg of efavirenz administered every 4 hrs by UPLC-MS/MS analysis; format: ADME, cell-free
Plasma [7] = assay: Drug metabolism in human seminal plasma assessed as retention time of dihydroxylated metabolites treated with 100 mg of efavirenz administered every 4 hrs by UPLC-MS/MS analysis; format: ADME, cell-free
[8] = Blood plasma concentration in human treated with 100 mg of efavirenz administered […] by UPLC-MS/MS analysis; format: ADME, cell-free; summary of the method: as §3
[9] = Fraction unbound in human seminal plasma treated with 100 mg of efavirenz administered every 4 hrs by ultrafiltration method; format: ADME; summary of the method: as §1
[10] = Seminal plasma concentration in human treated with 100 mg of efavirenz administered every 4 hrs by UPLC-MS/MS analysis; format: ADME, cell-free; settings: male
Plasma [11] = assay: Drug metabolism in human blood plasma assessed as formation of N- and O-linked glucuronidated metabolite at 100 mg administered every 4 hrs by UPLC-MS/MS analysis; format: ADME, cell-free
Plasma [12] = assay: Total seminal plasma concentration in human; format: ADME, cell-free
[13] = tested on: Human immunodeficiency virus 1; assay: Antiviral activity against HIV1; format: functional, organism-based; summary of the method: as §2
[14] = Drug metabolism in human seminal plasma assessed as formation of N- and O-linked glucuronidated metabolite at 100 mg administered every 4 hrs by UPLC-MS/MS analysis; format: ADME, cell-free
[15] = Drug level in human cerebrospinal fluid; format: ADME, tissue-based; summary of the method: as §3
Plasma [16] = assay: Total blood plasma concentration in human; format: ADME, cell-free
Cytochrome P450 2C8 = target: T1, Cytochrome P450 2C8 (Homo sapiens, UniProt P10632); assay: Drug metabolism of the compound assessed as CYP2C8 (unknown origin)-mediated formation of dihydroxylated metabolites with retention time of 1.92 mins at 5 uM by UPLC-MS/MS analysis; format: ADME; settings: 0.032 h
T1 sequence (P10632 whole entry): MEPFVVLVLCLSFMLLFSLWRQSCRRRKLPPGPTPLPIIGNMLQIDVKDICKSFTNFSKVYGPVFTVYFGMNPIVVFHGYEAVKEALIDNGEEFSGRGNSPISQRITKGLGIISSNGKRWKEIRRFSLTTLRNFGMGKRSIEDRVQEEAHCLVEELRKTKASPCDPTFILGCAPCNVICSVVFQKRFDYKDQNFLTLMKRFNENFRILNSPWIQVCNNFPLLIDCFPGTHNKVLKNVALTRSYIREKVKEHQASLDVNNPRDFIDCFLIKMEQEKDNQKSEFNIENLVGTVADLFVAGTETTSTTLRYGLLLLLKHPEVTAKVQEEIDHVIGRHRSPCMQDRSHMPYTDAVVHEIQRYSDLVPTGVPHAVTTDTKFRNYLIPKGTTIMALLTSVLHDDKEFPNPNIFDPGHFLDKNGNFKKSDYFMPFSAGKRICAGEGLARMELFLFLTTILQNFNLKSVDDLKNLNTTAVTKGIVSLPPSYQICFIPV
Summary of the method: (§4)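 cDNA-expressed human CYPs (20 pmol/ml; panel 1A1–3A7) incubated with 5 μM substrate in 100 mM potassium phosphate, pH 7.4. 5-min equilibration at 37°C, then NADPH regenerating system, 60 min at 37°C. Acetonitrile stop, liquid–liquid extraction, UPLC-MS/MS detection of dihydroxylated products. Mean ± SD, n = 3.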

Liver microsome [17] = assay: Drug metabolism in human liver microsomes assessed as formation of metabolites with retention time of 1.92 mins at 20 uM by UPLC-MS/MS analysis; format: ADME; settings: 0.032 h
Summary of the method: (§5)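 Substrate at 20 μM with pooled human liver microsomes (1 mg/mL) in 100 mM potassium phosphate, pH 7.4. 5-min equilibration at 37°C, then NADPH regenerating system added, 60 min at 37°C. Stopped with acetonitrile, liquid–liquid extracted (hexane:ethyl acetate), and dihydroxylated products read by UPLC-MS/MS at MRM m/z 346 > 262.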

[18] = Blood plasma protein binding in human at 100 mg administered every 4 hrs by ultrafiltration method; format: ADME, cell-free; settings: read-out: PPB (converted); summary of the method: as §1
Cytochrome P450 2B6 [19] = target: T2, Cytochrome P450 2B6 (Homo sapiens, UniProt P20813); assay: Drug metabolism of the compound assessed as CYP2B6 (unknown origin)-mediated formation of metabolites with retention time of 1.92 mins at 5 uM by UPLC-MS/MS analysis; format: ADME; settings: 0.032 h; summary of the method: as §4
T2 sequence (P20813 whole entry): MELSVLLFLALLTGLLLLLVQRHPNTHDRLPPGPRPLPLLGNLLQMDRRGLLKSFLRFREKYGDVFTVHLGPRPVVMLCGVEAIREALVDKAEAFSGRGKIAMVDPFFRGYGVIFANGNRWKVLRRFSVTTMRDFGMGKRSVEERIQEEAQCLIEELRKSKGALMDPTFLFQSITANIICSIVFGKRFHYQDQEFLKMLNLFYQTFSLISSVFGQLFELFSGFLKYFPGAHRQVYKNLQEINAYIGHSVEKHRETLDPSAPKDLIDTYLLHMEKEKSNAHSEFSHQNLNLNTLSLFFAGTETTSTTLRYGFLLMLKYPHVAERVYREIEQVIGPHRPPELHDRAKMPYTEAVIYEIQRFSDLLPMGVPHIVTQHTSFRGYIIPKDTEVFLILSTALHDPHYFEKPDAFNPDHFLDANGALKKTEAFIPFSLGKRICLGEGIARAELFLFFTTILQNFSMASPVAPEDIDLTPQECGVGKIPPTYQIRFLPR

[20] = Seminal plasma protein binding in human at 100 mg administered every 4 hrs by ultrafiltration method; format: ADME, cell-free; summary of the method: as §1
Liver microsome [21] = assay: Drug metabolism in human liver microsomes assessed as formation of dihydroxylated metabolites with retention time of 1.56 mins at 20 uM by UPLC-MS/MS analysis; format: ADME; settings: 0.026 h; summary of the method: as §5
Cytochrome P450 2B6 [22] = target: T2, Cytochrome P450 2B6; assay: Drug metabolism of the compound assessed as CYP2B6 (unknown origin)-mediated formation of dihydroxylated metabolites with retention time of 1.56 mins at 5 uM by UPLC-MS/MS analysis; format: ADME; settings: 0.026 h; summary of the method: as §4
Liver microsome [23] = assay: Drug metabolism in human liver microsomes assessed as formation of metabolites with retention time of 1.73 mins at 20 uM by UPLC-MS/MS analysis; format: ADME; settings: 104 s; summary of the method: as §5
[24] = Ratio of drug level in seminal plasma to blood plasma in human at 100 mg administered every 4 hrs by UPLC-MS/MS analysis; format: ADME, cell-free; settings: male
Cytochrome P450 1A1 [25] = target: T3, Cytochrome P450 1A1 (Homo sapiens, UniProt P04798); assay: Drug metabolism of the compound assessed as CYP1A1 (unknown origin)-mediated formation of dihydroxylated metabolites with retention time of 1.73 mins at 5 uM by UPLC-MS/MS analysis; format: ADME; settings: 104 s; summary of the method: as §4
T3 sequence (P04798 whole entry): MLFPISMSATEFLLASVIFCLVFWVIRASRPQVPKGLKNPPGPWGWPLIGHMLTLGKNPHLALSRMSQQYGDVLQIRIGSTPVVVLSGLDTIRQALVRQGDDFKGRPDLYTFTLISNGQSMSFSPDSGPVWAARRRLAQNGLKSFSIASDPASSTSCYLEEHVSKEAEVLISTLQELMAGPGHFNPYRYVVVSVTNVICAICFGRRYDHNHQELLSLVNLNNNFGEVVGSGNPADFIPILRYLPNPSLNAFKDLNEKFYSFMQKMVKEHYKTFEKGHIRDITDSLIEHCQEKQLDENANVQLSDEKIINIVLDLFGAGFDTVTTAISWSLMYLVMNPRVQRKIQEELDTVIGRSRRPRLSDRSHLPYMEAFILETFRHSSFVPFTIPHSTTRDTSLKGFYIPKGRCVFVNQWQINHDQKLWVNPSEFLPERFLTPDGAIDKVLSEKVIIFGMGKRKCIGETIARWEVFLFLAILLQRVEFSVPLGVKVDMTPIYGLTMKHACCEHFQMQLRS

Cytochrome P450 2B6 [26] = target: T2, Cytochrome P450 2B6; assay: Drug metabolism of the compound assessed as CYP2B6 (unknown origin)-mediated formation of dihydroxylated metabolites with retention time of 1.73 mins at 5 uM by UPLC-MS/MS analysis; format: ADME; settings: 104 s; summary of the method: as §4
Cytochrome P450 1A1 [27] = target: T3, Cytochrome P450 1A1; assay: Drug metabolism of the compound assessed as CYP1A1 (unknown origin)-mediated formation of dihydroxylated metabolites with retention time of 1.56 mins at 5 uM by UPLC-MS/MS analysis; format: ADME; settings: 0.026 h; summary of the method: as §4

O=C1Nc2c(O)cc(Cl)cc2[C@@](C#CC2(O)CC2)(C(F)(F)F)O1
Kp at 4 h [1]: 209 | fraction unbound at 4 h [2]: 0.0039 | fraction unbound at 4 h [3]: 0.846 | IC50 [4]: 2.24 µg/mL (≈ 6.44 µM) | concentration [5]: 0.375 ng/mL | Retention_time (Plasma [6]): 1.56 min | Retention time (Plasma [7]): 1.56 min | concentration [8]: 5.63 ng/mL | Cp(f) [9]: 4.04 ng/mL | concentration at 4 h [10]: 5.43 ng/mL

O=C1Nc2ccc(Cl)cc2[C@@](C#CC2CC2)(C(F)(F)F)O1 [EFAVIRENZ]
Drug metabolism (Plasma [11]): metabolite_detected | Cp (Plasma [12]): 95 ng/mL | IC50 [13]: 0.00051 µg/mL (≈ 0.00162 µM) | Drug metabolism [14]: metabolite_detected | Drug uptake [15]: 19 ng/mL | Cp (Plasma [16]): 2170 ng/mL | Drug metabolism (Cytochrome P450 2C8): metabolite_detected | IC50 [4]: 0.00036 µg/mL (≈ 0.00114 µM) | Drug metabolism (Liver microsome [17]): metabolite_detected | fraction unbound at 4 h [18]: 0.0018 | Drug metabolism (Cytochrome P450 2B6 [19]): metabolite_detected | PPB [20]: 95.1%

O=C1Nc2c(O)cc(Cl)cc2[C@@](C#CC2CC2)(C(F)(F)F)O1
Drug metabolism (Liver microsome [21]): metabolite_detected | Drug metabolism (Cytochrome P450 2B6 [22]): metabolite_detected | Drug metabolism (Liver microsome [23]): metabolite_detected | fraction unbound at 4 h [2]: 0.0003 | Kp at 4 h [24]: 145 | fraction unbound at 4 h [3]: 0.038 | Drug metabolism (Cytochrome P450 1A1 [25]): metabolite_detected | IC50 [4]: 0.0422 µg/mL (≈ 0.127 µM) | concentration [5]: 3.37 ng/mL | Drug metabolism (Liver microsome [17]): metabolite_detected | concentration [8]: 314 ng/mL | Drug metabolism (Cytochrome P450 2B6 [19]): metabolite_detected | Cp(f) [9]: 10.16 ng/mL | concentration at 4 h [10]: 358 ng/mL | Drug metabolism (Cytochrome P450 2B6 [26]): metabolite_detected | Drug metabolism (Cytochrome P450 1A1 [27]): metabolite_detected

O=C1Nc2cc(O)c(Cl)cc2[C@@](C#CC2CC2)(C(F)(F)F)O1
Kp at 4 h [1]: 188 | fraction unbound at 4 h [2]: 0.0038 | fraction unbound at 4 h [3]: 0.619 | Drug metabolism (Cytochrome P450 2C8): metabolite_detected | IC50 [4]: 0.0447 µg/mL (≈ 0.135 µM) | Drug metabolism (Liver microsome [17]): metabolite_detected | concentration [8]: 8.84 ng/mL | Drug metabolism (Cytochrome P450 2B6 [19]): metabolite_detected | Cp(f) [9]: 6.55 ng/mL | concentration at 4 h [10]: 10.2 ng/mL
